Assay results gathered from unrelated publications.
Target: Inhibitor of nuclear factor kappa-B kinase subunit epsilon (IKBKE, Homo sapiens, UniProt Q14164)
Sequence (Q14164 1-716, as in one of the studies): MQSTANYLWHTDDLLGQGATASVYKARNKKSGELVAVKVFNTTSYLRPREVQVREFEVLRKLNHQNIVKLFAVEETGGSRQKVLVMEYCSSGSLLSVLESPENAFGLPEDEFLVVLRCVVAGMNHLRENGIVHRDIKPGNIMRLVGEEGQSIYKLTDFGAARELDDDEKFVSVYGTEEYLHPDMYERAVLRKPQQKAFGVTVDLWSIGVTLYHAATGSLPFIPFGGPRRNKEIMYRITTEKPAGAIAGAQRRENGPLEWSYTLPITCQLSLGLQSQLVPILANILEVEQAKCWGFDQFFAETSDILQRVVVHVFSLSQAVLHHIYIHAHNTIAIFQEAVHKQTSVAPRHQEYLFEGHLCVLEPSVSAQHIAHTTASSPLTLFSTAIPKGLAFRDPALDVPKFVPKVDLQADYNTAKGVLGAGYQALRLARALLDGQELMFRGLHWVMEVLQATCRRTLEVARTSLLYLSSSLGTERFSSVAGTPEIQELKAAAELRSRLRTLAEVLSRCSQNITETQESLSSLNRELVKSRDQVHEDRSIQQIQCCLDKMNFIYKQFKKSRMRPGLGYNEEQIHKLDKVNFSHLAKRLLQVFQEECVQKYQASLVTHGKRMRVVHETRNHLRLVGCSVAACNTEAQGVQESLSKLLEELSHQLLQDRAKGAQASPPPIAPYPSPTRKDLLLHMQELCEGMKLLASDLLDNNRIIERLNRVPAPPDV

Compound	test	setting	quantity	value
N#CC1(c2ccccn2)CCN(Cc2cc(C(=O)O)c(=O)n3ccccc23)CC1	cell-free assay, competition with immobilised ligand	1 µM	remaining binding	88%
COc1ncccc1-c1cnn2ccc(N3CCN(C(=O)OC(C)C)CC3)nc12	binding, competition with immobilised ligand	1 µM	remaining binding	69%
Cn1cc(-c2cccc(N3CCc4c(sc5c4CC(C)(C)C5)C3=O)c2CO)cc(Nc2ccncn2)c1=O	enzyme activity, inhibitor	1 µM	inhibition	9%
Cn1cncc1[C@@](O)(COc1ccc(C#N)cc1-c1ccc(OC(F)(F)F)cc1)c1ccc(C#N)cc1	cell-free assay, competition with immobilised ligand	1 µM	remaining binding	100%
Cn1cc(-c2cc(F)cc(N3CCn4c(cc5c4CCCC5)C3=O)c2CO)cc(Nc2ccc(N3CCN(C4COC4)CC3)cn2)c1=O	enzyme activity, inhibitor	0.1 µM	inhibition	12%
CC(C)(C)c1cc(C=C(C#N)C#N)cc(Br)c1O	enzyme activity, inhibitor	0.5 µM	remaining activity	86.8%
Nc1ncc(-c2nc(N3CCOCC3)nc(N3CCOCC3)n2)c(C(F)F)n1	binding, competition with immobilised ligand	10 µM	remaining binding	99%
Cc1nn(C)cc1-c1nc2c(N3CCN(Cc4ccc(Cl)cc4)CC3)c(Cl)cnc2[nH]1	binding, competition with immobilised ligand	1 µM	remaining binding	100%
O=c1[nH]c2ccccc2n1C1CCN(Cc2ccc(-c3[nH]c4cc5ncnc5cc4nc3-c3ccccc3)cc2)CC1	enzyme activity	0.5 µM	remaining activity	91.9%
